Test results taken from ChEMBL document CHEMBL1122773 (1984).
≈ marks a conversion by molar mass, not a printed value.

What was measured:
Type in all cases: functional
Mus musculus [1] = experiment: In vivo antibacterial activity against Escherichia coli (UC no 311) infected mice after sc administration
Method in brief: (§1)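 Fresh drug solutions were given subcutaneously (0.2 mL) or by oral intubation (0.5 mL), per line. Dosing was immediately after infection, then daily for 4 consecutive days, with 3 further days of observation. CD50 was calculated by Spearman-Karber.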

Mus musculus [2] = experiment: In vivo antibacterial activity against Streptococcus pyogenes(UC 152) infected mice after sc administration; method in brief: as §1
Mus musculus [3] = experiment: In vivo antibacterial activity against Klebsiella pneumoniae (UC 58) infected mice after sc administration; method in brief: as §1
Mus musculus [4] = experiment: In vivo antibacterial activity against Bacteroides fragilis (UC no 6428) infected mice after sc administration
Mus musculus [5] = experiment: In vivo antibacterial activity against Staphylococcus aureus(UC 76) infected mice after oral administration; method in brief: as §1
Mus musculus [6] = experiment: In vivo antibacterial activity against Streptococcus pneumoniae I (UC 41) infected mice after sc administration; method in brief: as §1
Mus musculus [7] = experiment: In vivo antibacterial activity against Streptococcus pneumoniae I(UC 41) infected mice after oral administration; method in brief: as §1
Mus musculus [8] = experiment: In vivo antibacterial activity against Proteus vulgaris (UC no 347) infected mice after sc administration; method in brief: as §1
Mus musculus [9] = experiment: (§2) In vivo antibacterial activity against Pasteurella multocida(UC 264) infected mice after oral administration; method in brief: as §1
Mus musculus [10] = experiment: In vivo antibacterial activity against Streptococcus pneumoniae […](UC 3213) infected mice after sc administration; method in brief: as §1
Fusobacterium varium = experiment: In vitro antibacterial activity against the anaerobic Fusobacterium varium(Strain UC no.6052)
Method in brief: (§3)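 Agar dilution with serial twofold drug dilutions in Schaedler broth mixed into molten Wilkens-Chalgren agar. Strains grown 48 h on Schaedler agar, suspended to 0.5 McFarland, and 0.001 mL spotted by replicator. All steps done anaerobically. Incubation 48 h at 37 °C. MIC is the least drug inhibiting growth; a faint film or fewer than three colonies scored negative.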

Streptococcus pyogenes = experiment: In vivo antibacterial activity against Streptococcus pyogenes (UC no 152) infected mice after sc administration (value in parenthesis is 95% confidence interval); method in brief: as §1
Enterococcus faecalis = experiment: In vitro antibacterial activity against the aerobic […] (Strain UC no.694)
Method in brief: (§4)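 Broth microdilution in brain/heart infusion broth with twofold drug dilutions. Inoculum was a standardized suspension giving 10⁵ viable cells/mL final. Plates were incubated 20 h at 37 °C. MIC (mcg/mL) = lowest concentration with no visible growth.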

[11] = tested on: Bacteroides thetaiotaomicron; experiment: In vitro antibacterial activity against the anaerobic Bacteroides thetaiotaomicron (Strain UC no.6512); method in brief: as §3
Streptococcus pneumoniae [12] = experiment: In vivo antibacterial activity against Streptococcus pneumoniae III(UC 3213) infected mice after oral administration (value in parenthesis is 95% confidence interval); method in brief: as §1
Pasteurella multocida [13] = experiment: In vivo antibacterial activity against Pasteurella multocida(UC no 264) infected mice after sc administration; method in brief: as §1
Bacteroides fragilis [14] = experiment: In vivo antibacterial activity against Bacteroides fragilis(UC no 6428) infected mice after sc administration
Clostridium perfringens [15] = experiment: In vitro antibacterial activity against the anaerobic Clostridium perfringens (Strain UC no.6509)
Actinomyces naeslundii = experiment: In vitro antibacterial activity against the anaerobic Actinomyces naeslundii (Strain UC no.5920)
Clostridium botulinum = experiment: In vitro antibacterial activity against the anaerobic Clostridium botulinum A(Strain UC no.6506)
[16] = tested on: Peptoniphilus asaccharolyticus; experiment: In vitro antibacterial activity against the anaerobic Peptococcus asaccharolyticus (Strain UC no.6214); method in brief: as §3
Clostridioides difficile [17] = experiment: In vitro antibacterial activity against the anaerobic Clostridium difficile (Strain UC no.6858); method in brief: as §3
Staphylococcus aureus [18] = experiment: In vitro antibacterial activity against the aerobic Staphylococcus aureus (Strain UC no.6690); method in brief: as §4
Streptococcus pneumoniae [19] = experiment: In vivo antibacterial activity against Streptococcus pneumoniae I(UC 41) infected mice after oral administration (value in parenthesis is 95% confidence interval); method in brief: as §1
Plasmodium berghei [20] = experiment: In vivo activity against Plasmodium berghei in mice (Mus musculus) after subcutaneous dose (95% confidence interval)
Clostridium perfringens [21] = experiment: In vitro antibacterial activity against the anaerobic Clostridium perfringens (Strain UC no.247)
[22] = tested on: Paeniclostridium sordellii; experiment: In vitro antibacterial activity against the anaerobic Clostridium sordellii (Strain UC no.6505); settings: Paraclostridium sordellii; method in brief: as §3
Eubacterium limosum = experiment: In vitro antibacterial activity against the anaerobic Eubacterium limosum(Strain UC no.6515); method in brief: as §3
Pasteurella multocida [23] = experiment: In vitro antibacterial activity against the aerobic Pasteurella multocida (Strain UC no.264); method in brief: as §4
Fusobacterium nucleatum = experiment: In vitro antibacterial activity against the anaerobic Fusobacterium nucleatum (Strain UC no.6516); method in brief: as §3
Streptococcus pneumoniae [24] = experiment: In vivo antibacterial activity against Streptococcus pneumoniae III (UC no 3213) infected mice after sc administration (value in parenthesis is 95% confidence interval); method in brief: as §1
Cutibacterium acnes = experiment: In vitro antibacterial activity against the anaerobic Propionibacterium acnes(Strain UC no.6564); method in brief: as §3
[25] = tested on: Peptostreptococcus anaerobius; experiment: In vitro antibacterial activity against the anaerobic Peptostreptococcus anaerobius(Strain UC no.6321); method in brief: as §3
Streptococcus pneumoniae [26] = experiment: In vivo antibacterial activity against Streptococcus pneumoniae I (UC no 41) infected mice after sc administration (value in parenthesis is 95% confidence interval); method in brief: as §1
Staphylococcus aureus [27] = experiment: In vivo antibacterial activity against Staphylococcus aureus(UC 76) infected mice after oral administration (value in parenthesis is 95% confidence interval); method in brief: as §1
Klebsiella pneumoniae = experiment: In vivo antibacterial activity against Klebsiella pneumoniae(UC no 58) infected mice after sc administration; method in brief: as §1
[28] = tested on: Prevotella melaninogenica; experiment: In vitro antibacterial activity against the anaerobic Bacteroides melaninogenicus (Strain UC no.6326); method in brief: as §3
[29] = tested on: Staphylococcus epidermidis; experiment: In vitro antibacterial activity against the aerobic Staphylococcus epidermidis (Strain UC no.719); method in brief: as §4
Clostridioides difficile [30] = experiment: In vitro antibacterial activity against the anaerobic Clostridium difficile (Strain UC no.6834); method in brief: as §3
Clostridioides difficile [31] = experiment: In vitro antibacterial activity against the anaerobic Clostridium difficile (Strain UC no.6861); method in brief: as §3
Proteus vulgaris = experiment: In vivo antibacterial activity against Proteus vulgaris(UC no 347) infected mice after sc administration; method in brief: as §1
Escherichia coli = experiment: In vivo antibacterial activity against Escherichia coli(UC no 311) infected mice after sc administration; method in brief: as §1
Bacteroides fragilis [32] = experiment: In vitro antibacterial activity against the anaerobic Bacteroides fragilis (Strain UC no.6513); method in brief: as §3
[33] = tested on: Staphylococcus epidermidis; experiment: In vitro antibacterial activity against the aerobic Staphylococcus epidermidis (Strain UC no.3389); method in brief: as §4
Plasmodium berghei [34] = experiment: In vivo activity against Plasmodium berghei in mice (Mus musculus) on oral administration
Clostridioides difficile [35] = experiment: In vitro antibacterial activity against the anaerobic Clostridium difficile (Strain UC no.6857); method in brief: as §3
Pasteurella multocida [36] = experiment: as §2; method in brief: as §1
Bacteroides fragilis [37] = experiment: In vitro antibacterial activity against the anaerobic Bacteroides fragilis (Strain UC no.6428)
Clostridioides difficile [38] = experiment: In vitro antibacterial activity against the anaerobic Clostridium difficile (Strain UC no.6860); method in brief: as §3
Bacteroides fragilis [39] = experiment: In vitro antibacterial activity against the anaerobic Bacteroides fragilis (Strain UC no.6864); method in brief: as §3

`CCC[C@@H]1C[C@@H](C(=O)N[C@@H]([C@H]2O[C@H](SC)[C@H](O)[C@@H](O)[C@H]2O)[C@H](C)Cl)N(C)C1` [CLINDAMYCIN] was tested, and the CD50 (Mus musculus [1]) was >160 mg/kg, the CD50 (Mus musculus [2]) was 2.3 mg/kg and the CD50 (Mus musculus [3]) was >320 mg/kg. It also gave a CD50 (Mus musculus [4]) of 14.4 mg/kg, a CD50 (Mus musculus [5]) of 12.3 mg/kg and a CD50 (Mus musculus [6]) of 40 mg/kg. The CD50 (Mus musculus [7]) was 45.5 mg/kg, the CD50 (Mus musculus [8]) was >160 mg/kg and the CD50 (Mus musculus [9]) was >400 mg/kg. It also gave a CD50 (Mus musculus [10]) of 20 mg/kg.

For `CC[C@@H]1CCN[C@H](C(=O)N[C@@H]([C@H]2O[C@H](SC)[C@H](O)[C@@H](O)[C@H]2O)[C@H](C)Cl)C1` [PIRLIMYCIN], the MIC (Fusobacterium varium) was 3.9 µg/mL (≈ 9.49 µM), the CD50 (Streptococcus pyogenes) was 0.25 mg/kg and the MIC (Enterococcus faecalis) was 6.25 µg/mL (≈ 15.2 µM). For the same molecule, the MIC [11] was 0.5 µg/mL (≈ 1.22 µM), the CD50 (Streptococcus pneumoniae [12]) was 17.7 mg/kg and the CD50 (Pasteurella multocida [13]) was >160 mg/kg. For the same molecule, the CD50 (Bacteroides fragilis [14]) was <6.25 mg/kg, the MIC (Clostridium perfringens [15]) was 0.12 µg/mL (≈ 0.292 µM) and the MIC (Actinomyces naeslundii) was 0.25 µg/mL (≈ 0.608 µM). For the same molecule, the MIC (Clostridium botulinum) was < 0.03 µg/mL, the MIC [16] was 0.25 µg/mL (≈ 0.608 µM) and the MIC (Clostridioides difficile [17]) was 3.9 µg/mL (≈ 9.49 µM). It also gave an MIC (Staphylococcus aureus [18]) of 0.2 µg/mL (≈ 0.487 µM), a CD50 (Streptococcus pneumoniae [19]) of 20.3 mg/kg and a CD50 (Plasmodium berghei [20]) of 16 mg/kg. For the same molecule, the MIC (Clostridium perfringens [21]) was 0.12 µg/mL (≈ 0.292 µM), the MIC [22] was 0.5 µg/mL (≈ 1.22 µM) and the MIC (Eubacterium limosum) was 2 µg/mL (≈ 4.87 µM). The MIC (Pasteurella multocida [23]) was 62.5 µg/mL (≈ 152 µM), the MIC (Fusobacterium nucleatum) was 0.12 µg/mL (≈ 0.292 µM) and the CD50 (Streptococcus pneumoniae [24]) was 2.7 mg/kg. It also gave an MIC (Cutibacterium acnes) of 0.12 µg/mL (≈ 0.292 µM), an MIC [25] of 0.12 µg/mL (≈ 0.292 µM) and a CD50 (Streptococcus pneumoniae [26]) of 1.7 mg/kg. The CD50 (Staphylococcus aureus [27]) was 2.9 mg/kg, the CD50 (Klebsiella pneumoniae) was >320 mg/kg and the MIC [28] was 0.06 µg/mL (≈ 0.146 µM). For the same molecule, the MIC [29] was 0.2 µg/mL (≈ 0.487 µM), the MIC (Clostridioides difficile [30]) was 3.9 µg/mL (≈ 9.49 µM) and the MIC (Clostridioides difficile [31]) was 2 µg/mL (≈ 4.87 µM). The CD50 (Proteus vulgaris) was >160 mg/kg, the CD50 (Escherichia coli) was >160 mg/kg and the MIC (Bacteroides fragilis [32]) was 0.12 µg/mL (≈ 0.292 µM). The MIC [33] was 0.2 µg/mL (≈ 0.487 µM), the CD50 (Plasmodium berghei [34]) was >50 mg/kg and the MIC (Clostridioides difficile [35]) was 125 µg/mL (≈ 304 µM). It also gave a CD50 (Pasteurella multocida [36]) of 400 mg/kg, an MIC (Bacteroides fragilis [37]) of 0.25 µg/mL (≈ 0.608 µM) and an MIC (Clostridioides difficile [38]) of 500 µg/mL (≈ 1220 µM). It also gave an MIC (Bacteroides fragilis [39]) of 2 µg/mL (≈ 4.87 µM).
